Calls of active or inactive are those of the source. The rule behind the calls is not given here.
Legend:
PC-3 [1] = assay: Induction of cell cycle arrest in human PC3 assessed as accumulation of cells at G0/G1-phase at 10 uM after 24 hrs by propidium iodide staining-based FACS analysis (reference value: 58.7 +/- 1.4%); type: functional
PC-3 [2] = assay: Induction of cell cycle arrest in human PC3 assessed as accumulation of cells at G0/G1-phase at 10 uM after 48 hrs by propidium iodide staining-based FACS analysis (reference value: 58.8 +/- 2.2%); type: functional
PC-3 [3] = assay: Induction of cell cycle arrest in human PC3 assessed as accumulation of cells at S-phase at 10 uM after 24 hrs by propidium iodide staining-based FACS analysis (reference value: 22.4 +/- 1.3%); type: functional
PC-3 [4] = assay: Induction of cell cycle arrest in human PC3 assessed as accumulation of cells at S-phase at 10 uM after 48 hrs by propidium iodide staining-based FACS analysis (reference value: 23.9 +/- 1.1%); type: functional
PC-3 [5] = assay: Induction of cell cycle arrest in human PC3 assessed as accumulation of cells at G2/M-phase at 10 uM after 24 hrs by propidium iodide staining-based FACS analysis (reference value: 18.9 +/- 0.3%); type: functional
PC-3 [6] = assay: Induction of cell cycle arrest in human PC3 assessed as accumulation of cells at G2/M-phase at 10 uM after 48 hrs by propidium iodide staining-based FACS analysis (reference value: 17.3 +/- 1.2%); type: functional
PC-3 [7] = assay: Induction of cell cycle arrest in human PC3 cells assessed as decrease in cyclin D1 expression at 3 to 10 uM after 24 hrs by Western blot analysis; type: functional, cell-based
Summary of the method: (§1)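 PC-3 whole-cell lysates at equal protein separated by SDS-PAGE and immunoblotted for cyclin D1 (24 h treatment) or cyclin E and p21Waf1/Cip1 (48 h treatment); actin as loading control; three independent repeats.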

PC-3 [8] = assay: Induction of cell cycle arrest in human PC3 cells assessed as decrease in cyclin E expression at 3 to 10 uM after 48 hrs by Western blot analysis; type: functional, cell-based; summary of the method: as §1
PC-3 [9] = assay: Induction of cell cycle arrest in human PC3 cells assessed as change in p21WAF1/Cip1 level at 3 to 10 uM after 48 hrs by Western blot analysis; type: functional, cell-based; summary of the method: as §1
PC-3 [10] = assay: Induction of apoptosis in human PC3 cells assessed as increase in phosphatidylserine expression on outer cell membrane leaflet at 3 to 30 uM by annexin V-FITC and propidium iodine staining-based by flow cytometric analysis; type: functional; details: TDE = time-dependent effect
Summary of the method: (§2)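 PC-3 cells exposed 48 and 72 h, adherent cells detached with citric saline, stained with FITC-annexin V and propidium iodide, analysed by flow cytometry for annexin V+ cells. Means ± SEM of three experiments, Newman-Keuls test.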

PC-3 [11] = assay: Induction of apoptosis in human PC3 cells assessed as increase in phosphatidylserine expression on outer cell membrane leaflet after 48 to 72 hrs by annexin V-FITC and propidium iodine staining-based by flow cytometric analysis; type: functional; summary of the method: as §2
PC-3 [12] = assay: Induction of apoptosis in human PC3 cells assessed as DNA fragmentation at 10 uM after 72 hrs by SDS-PAGE analysis; type: functional, cell-based; details: in the assay text read “agarose gel electrophoresis” for “SDS-PAGE analysis”
Summary of the method: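 PC-3 cells cultured with compound or solvent for 72 h; floating cells lysed in buffer of 100 mM Tris-HCl pH 8.0, 2 mM EDTA, 0.8% SDS, RNase A and proteinase K; DNA ladder resolved on 1.5% agarose gel.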

PC-3 [13] = assay: Cytotoxicity against human PC3 cells at 30 uM after 48 hrs by XTT assay; type: functional, cell-based; details: PC-3, 48 h
PC-3 [14] = assay: Cytotoxicity against human PC3 cells at 4 uM after 72 hrs by XTT assay; type: functional, cell-based; details: PC-3, 72 h
PC-3 [15] = assay: Cytotoxicity against human PC3 cells at 10 '-5 to 10 uM after 72 hrs by XTT assay; type: functional, cell-based
PC-3 [16] = assay: Cytotoxicity against human PC3 cells after at 30 uM after 48 to 72 hrs by XTT assay; type: functional, cell-based
[17] = Cytotoxicity against human RWPE1 cells at 1 to 30 uM after 48 hrs by XTT assay; type: cell-based; details: rwpe-1, 48 h
Summary of the method: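 Normal prostate epithelial RWPE-1 cells (HPV18-immortalized) grown in keratinocyte serum-free medium, 3–5 × 10^3 cells/well, treated 48 h; viability by XTT reduction (final 125 μM XTT, 25 μM phenazine methosulfate, 4 h), A450. Means ± SEM of 3–5 experiments in triplicate.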

PC-3 [18] = assay: Antiproliferative activity against human PC3 cells assessed as reduction in colony formation after 21 days using crystal violet staining by anchorage-independent soft agar assay; type: functional, cell-based
Summary of the method: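 PC-3 cells (Ham's F12-K, 10% FCS) seeded at 1000 cells/cm2 in 0.35% agar with 10 μM compound or solvent; colonies grown 21 days, fixed and stained with crystal violet.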

PC-3 [19] = assay: Antitumor activity against human PC3 cells xenografted in chicken chorioallantoic membrane assessed as decrease in tumor size treated topically QD for 4 days by immunohistochemical analysis; type: functional, cell-based
Summary of the method: (§3)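 0.7× 10^6 log-phase PC-3 cells in 20 μL medium/matrigel (1:1) grafted onto chicken CAM; from day 1, topical 20 μL compound or solvent once daily for 4 days. Xenografts fixed, paraffin-embedded, immunostained for Ki-67 with hematoxylin counterstain; staining quantified by image analysis; n = 3–6.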

PC-3 [20] = assay: Antitumor activity against human PC3 cells xenografted in chicken chorioallantoic membrane assessed as inhibition of cell proliferation treated topically QD for 4 days by immunohistochemical analysis; type: functional, cell-based; summary of the method: as §3
PC-3 [21] = assay: Antitumor activity against human PC3 cells xenografted in chicken chorioallantoic membrane assessed as inhibition of tumor angiogenesis treated topically QD for 4 days using desmin staining by immunohistochemical analysis; type: functional, cell-based
Summary of the method: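 PC-3 cells (0.7× 10^6 in 20 μL medium/matrigel 1:1) grafted onto chicken CAM, dosed topically with 20 μL compound or solvent once daily for 4 days from day 1. Paraffin sections immunostained for desmin as angiogenesis marker, hematoxylin counterstain; staining quantified by image analysis; n = 3–6.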

PC-3 [22] = assay: Cytotoxicity against human PC3 cells assessed as cell death at 3 to 30 uM after 48 hrs by LDH-release assay in presence of 10 uM of pan-caspase inhibitor z-VAD-fmk
PC-3 [23] = assay: Induction of apoptosis in human PC3 cells assessed as increase in phosphatidylserine expression on outer cell membrane leaflet at 10 uM by annexin V-FITC and propidium iodine staining-based by flow cytometric analysis; type: functional; details: TDE = time-dependent effect; summary of the method: as §2
PC-3 [24] = assay: Cytotoxicity against human PC3 cells after at 10 uM after 72 hrs by XTT assay; type: functional, cell-based
PC-3 [25] = assay: Induction of cell cycle arrest in human PC3 assessed as accumulation of cells at G2/M-phase at 10 nM after 48 hrs by propidium iodide staining-based FACS analysis; type: functional
Summary of the method: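 Positive-control treatment of PC-3 cells, then trypsinization, 70% ethanol fixation, propidium iodide DNA staining with 40 μg/mL RNase A, flow cytometric DNA content and modelled phase distribution.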

SMILES: CC(C)=CCC/C(C)=C/CC/C(C)=C/CC[C@@H]1[C@@]2(C)CC[C@H](O)C(C)(C)[C@@H]2CC[C@@]1(C)O
- Activity (PC-3 [1]): 75.4%
- Activity (PC-3 [2]): 74.2%
- Activity (PC-3 [3]): 5.6%
- Activity (PC-3 [4]): 9.3%
- Activity (PC-3 [5]): 18.9%
- Activity (PC-3 [6]): 17.3%
- Activity (PC-3 [7]): Active
- Activity (PC-3 [8]): Active
- Activity (PC-3 [9]): inactive
- Activity (PC-3 [10]): tde
- Activity (PC-3 [11]): Dose-dependent effect
- Activity (PC-3 [12]): Active
- IC50 (PC-3 [13]): 30 µM
- IC50 (PC-3 [14]): 4 µM
- Activity (PC-3 [15]): Active
- Activity (PC-3 [16]): Active
- Activity [17]: Non-toxic
- Activity (PC-3 [18]): Dose-dependent effect
- Activity (PC-3 [19]): Dose-dependent effect
- Activity (PC-3 [20]): Dose-dependent effect
- Activity (PC-3 [21]): Dose-dependent effect
- Activity (PC-3 [22]): inactive

SMILES: CC(=O)O[C@@]12CO[C@@H]1C[C@H](O)[C@@]1(C)C(=O)[C@H](O)C3=C(C)[C@@H](OC(=O)[C@H](O)[C@@H](NC(=O)OC(C)(C)C)c4ccccc4)C[C@@](O)([C@@H](OC(=O)c4ccccc4)[C@H]21)C3(C)C
- Activity (PC-3 [23]): tde
- Activity (PC-3 [15]): Active
- Activity (PC-3 [24]): inactive
- Activity (PC-3 [25]): Active
